≈ marks a conversion by molar mass, not a printed value. *1 amine or outer side, *2 acyl side, *3 side chain or, on linkers, in order; H or OH if unused. Where a SMILES comes first, the peptide text is derived from it. Bridges are numbered along the chain shown (N, C = ends). [ ]: non-standard residue; d: D form. The star is where a group is joined. pTerphenylCO(4''-OnC5H11) = CCCCCOc1ccc(-c2ccc(-c3ccc(C(=O)*)cc3)cc2)cc1; Orn(4R-OH,5R-OH) = O=C([C@H](C[C@@H](O)[C@@H](O)N[*:3])N[*:1])[*:2]; hTyr(3S-OH,4S-OH) = N[C@H](C(=O)O)[C@H](O)[C@@H](O)c1ccc(O)cc1; Pro(3S-OH,4S-Me) = C[C@H]1CN[C@H](C(=O)O)[C@H]1O; Hyp = O=C(O)[C@@H]1C[C@@H](O)CN1
Experiments:
Type in all cases: functional
Candida tropicalis [1] = experiment: Antifungal activity against Candida tropicalis after 48 hrs by CLSI method
Summary of the method: (§1)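 Broth microdilution MICs were run on invasive clinical Candida isolates under CLSI M27-A2, with incubation at 35°C for 48 h before reading. Control strains were C. parapsilosis ATCC 22019 and C. krusei ATCC 6258. MICs were interpreted under the same guideline to place isolates as susceptible, susceptible-dose dependent or resistant, reported as percentage of isolates per category, with MIC range, MIC50 and MIC90.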

Candida albicans [2] = experiment: Antifungal activity against Candida albicans after 48 hrs by CLSI method
Nakaseomyces glabratus [3] = experiment: Antifungal activity against Candida glabrata after 48 hrs by CLSI method
Pichia kudriavzevii [4] = experiment: Antifungal activity against Candida krusei after 48 hrs by CLSI method
Summary of the method: as §1, with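 “reading.” for “reading. Control strains were C. parapsilosis ATCC 22019 and C. krusei ATCC 6258.”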

Clavispora lusitaniae [5] = experiment: Antifungal activity against Candida lusitaniae after 48 hrs by CLSI method
Candida albicans [6] = experiment: Antifungal activity against Candida albicans assessed as susceptible isolates after 48 hrs by CLSI method; summary of the method: as §1
Nakaseomyces glabratus [7] = experiment: Antifungal activity against Candida glabrata assessed as susceptible isolates after 48 hrs by CLSI method; summary of the method: as §1
Candida tropicalis [8] = experiment: Antifungal activity against Candida tropicalis assessed as susceptible isolates after 48 hrs by CLSI method; summary of the method: as §1
Candida parapsilosis [9] = experiment: Antifungal activity against Candida parapsilosis assessed as susceptible isolates after 48 hrs by CLSI method; summary of the method: as §1
[10] = tested on: Meyerozyma guilliermondii; experiment: Antifungal activity against Candida guilliermondii assessed as susceptible isolates after 48 hrs by CLSI method; summary of the method: as §1
Pichia kudriavzevii [11] = experiment: Antifungal activity against Candida krusei assessed as susceptible isolates after 48 hrs by CLSI method; summary of the method: as §1
Clavispora lusitaniae [12] = experiment: Antifungal activity against Candida lusitaniae assessed as susceptible isolates after 48 hrs by CLSI method; summary of the method: as §1
Candida parapsilosis [13] = experiment: Antifungal activity against Candida parapsilosis after 48 hrs by CLSI method; conditions: Lodderomyces parapsilosis; summary of the method: as §1
[14] = tested on: Meyerozyma guilliermondii; experiment: Antifungal activity against Candida guilliermondii after 48 hrs by CLSI method
Candida albicans [15] = experiment: Antifungal activity against Candida albicans assessed as resistant isolates after 48 hrs by CLSI method; summary of the method: as §1
Nakaseomyces glabratus [16] = experiment: Antifungal activity against Candida glabrata assessed as resistant isolates after 48 hrs by CLSI method; summary of the method: as §1
Candida tropicalis [17] = experiment: Antifungal activity against Candida tropicalis assessed as resistant isolates after 48 hrs by CLSI method; summary of the method: as §1
Candida parapsilosis [18] = experiment: Antifungal activity against Candida parapsilosis assessed as resistant isolates after 48 hrs by CLSI method; summary of the method: as §1
[19] = tested on: Meyerozyma guilliermondii; experiment: Antifungal activity against Candida guilliermondii assessed as resistant isolates after 48 hrs by CLSI method; summary of the method: as §1
Pichia kudriavzevii [20] = experiment: Antifungal activity against Candida krusei assessed as resistant isolates after 48 hrs by CLSI method; summary of the method: as §1
Clavispora lusitaniae [21] = experiment: Antifungal activity against Candida lusitaniae assessed as resistant isolates after 48 hrs by CLSI method; summary of the method: as §1
Candida albicans [22] = experiment: Antifungal activity against Candida albicans assessed as susceptible dose-dependent isolates after 48 hrs by CLSI method; summary of the method: as §1
Nakaseomyces glabratus [23] = experiment: Antifungal activity against Candida glabrata assessed as susceptible dose-dependent isolates after 48 hrs by CLSI method; summary of the method: as §1
Candida tropicalis [24] = experiment: Antifungal activity against Candida tropicalis assessed as susceptible dose-dependent isolates after 48 hrs by CLSI method; summary of the method: as §1
Candida parapsilosis [25] = experiment: Antifungal activity against Candida parapsilosis assessed as susceptible dose-dependent isolates after 48 hrs by CLSI method; summary of the method: as §1
[26] = tested on: Meyerozyma guilliermondii; experiment: Antifungal activity against Candida guilliermondii assessed as susceptible dose-dependent isolates after 48 hrs by CLSI method; summary of the method: as §1
Pichia kudriavzevii [27] = experiment: Antifungal activity against Candida krusei assessed as susceptible dose-dependent isolates after 48 hrs by CLSI method; summary of the method: as §1
Clavispora lusitaniae [28] = experiment: Antifungal activity against Candida lusitaniae assessed as susceptible dose-dependent isolates after 48 hrs by CLSI method; summary of the method: as §1

SMILES: C[C@@H]1[C@H](O)[C@@H](C)/C=C/C=C/C=C/C=C/C=C/C=C/C=C/[C@H](O[C@@H]2O[C@H](C)[C@@H](O)[C@H](N)[C@@H]2O)C[C@@H]2O[C@](O)(C[C@@H](O)C[C@@H](O)[C@H](O)CC[C@@H](O)C[C@@H](O)CC(=O)O[C@H]1C)C[C@H](O)[C@H]2C(=O)O [AMPHOTERICIN B]
- MIC (Candida tropicalis [1]): 0.5 µg/mL (≈ 0.541 µM)
- MIC50 (Candida tropicalis [1]): 0.5 µg/mL (≈ 0.541 µM)
- MIC90 (Candida tropicalis [1]): 1 µg/mL (≈ 1.08 µM)
- MIC (Candida albicans [2]): 1 µg/mL (≈ 1.08 µM)
- MIC50 (Candida albicans [2]): 1 µg/mL (≈ 1.08 µM)
- MIC90 (Candida albicans [2]): 1 µg/mL (≈ 1.08 µM)
- MIC50 (Nakaseomyces glabratus [3]): 2 µg/mL (≈ 2.16 µM)
- MIC90 (Nakaseomyces glabratus [3]): 2 µg/mL (≈ 2.16 µM)
- MIC50 (Pichia kudriavzevii [4]): 2 µg/mL (≈ 2.16 µM)
- MIC90 (Pichia kudriavzevii [4]): 2 µg/mL (≈ 2.16 µM)
- MIC50 (Clavispora lusitaniae [5]): 1 µg/mL (≈ 1.08 µM)
- MIC90 (Clavispora lusitaniae [5]): 1 µg/mL (≈ 1.08 µM)
- Activity (Candida albicans [6]): 100%
- Activity (Nakaseomyces glabratus [7]): 47%
- Activity (Candida tropicalis [8]): 98%
- Activity (Candida parapsilosis [9]): 98%
- Activity [10]: 97%
- Activity (Pichia kudriavzevii [11]): 5%
- Activity (Clavispora lusitaniae [12]): 100%

SMILES: CCCCCOc1ccc(-c2ccc(-c3ccc(C(=O)N[C@H]4C[C@@H](O)[C@@H](O)NC(=O)[C@@H]5[C@@H](O)[C@@H](C)CN5C(=O)[C@H]([C@@H](C)O)NC(=O)[C@H]([C@H](O)[C@@H](O)c5ccc(O)cc5)NC(=O)[C@@H]5C[C@@H](O)CN5C(=O)[C@H]([C@@H](C)O)NC4=O)cc3)cc2)cc1 [ANIDULAFUNGIN] ({pTerphenylCO(4''-OnC5H11)}-[Orn(4R-OH,5R-OH)]T[Hyp][hTyr(3S-OH,4S-OH)]T[Pro(3S-OH,4S-Me)]; lactam 1-C)
- MIC50 (Candida tropicalis [1]): 0.03 µg/mL (≈ 0.0263 µM)
- MIC90 (Candida tropicalis [1]): 0.06 µg/mL (≈ 0.0526 µM)
- MIC (Candida albicans [2]): 0.015 µg/mL (≈ 0.0132 µM)
- MIC50 (Candida albicans [2]): 0.015 µg/mL (≈ 0.0132 µM)
- MIC90 (Candida albicans [2]): 0.015 µg/mL (≈ 0.0132 µM)
- MIC50 (Nakaseomyces glabratus [3]): 0.03 µg/mL (≈ 0.0263 µM)
- MIC90 (Nakaseomyces glabratus [3]): 0.03 µg/mL (≈ 0.0263 µM)
- MIC50 (Candida parapsilosis [13]): 1 µg/mL (≈ 0.877 µM)
- MIC90 (Candida parapsilosis [13]): 2 µg/mL (≈ 1.75 µM)
- MIC50 [14]: 1 µg/mL (≈ 0.877 µM)
- MIC90 [14]: 2 µg/mL (≈ 1.75 µM)
- MIC50 (Pichia kudriavzevii [4]): 0.12 µg/mL (≈ 0.105 µM)
- MIC90 (Pichia kudriavzevii [4]): 0.25 µg/mL (≈ 0.219 µM)
- MIC50 (Clavispora lusitaniae [5]): 0.06 µg/mL (≈ 0.0526 µM)
- MIC90 (Clavispora lusitaniae [5]): 0.12 µg/mL (≈ 0.105 µM)

SMILES: CC[C@H](C)C[C@H](C)CCCCCCCCC(=O)N[C@H]1C[C@@H](O)[C@@H](NCCN)NC(=O)[C@@H]2[C@@H](O)CCN2C(=O)[C@H]([C@H](O)CCN)NC(=O)[C@H]([C@H](O)[C@@H](O)c2ccc(O)cc2)NC(=O)[C@@H]2C[C@@H](O)CN2C(=O)[C@H]([C@@H](C)O)NC1=O [CASPOFUNGIN]
- MIC50 (Candida tropicalis [1]): 0.25 µg/mL (≈ 0.229 µM)
- MIC90 (Candida tropicalis [1]): 0.5 µg/mL (≈ 0.457 µM)
- MIC50 (Candida albicans [2]): 0.25 µg/mL (≈ 0.229 µM)
- MIC90 (Candida albicans [2]): 0.25 µg/mL (≈ 0.229 µM)
- MIC50 (Nakaseomyces glabratus [3]): 0.25 µg/mL (≈ 0.229 µM)
- MIC90 (Nakaseomyces glabratus [3]): 0.25 µg/mL (≈ 0.229 µM)
- MIC50 (Candida parapsilosis [13]): 1 µg/mL (≈ 0.915 µM)
- MIC90 (Candida parapsilosis [13]): 2 µg/mL (≈ 1.83 µM)
- MIC50 [14]: 2 µg/mL (≈ 1.83 µM)
- MIC90 [14]: 2 µg/mL (≈ 1.83 µM)
- MIC50 (Pichia kudriavzevii [4]): 1 µg/mL (≈ 0.915 µM)
- MIC90 (Pichia kudriavzevii [4]): 1 µg/mL (≈ 0.915 µM)
- MIC50 (Clavispora lusitaniae [5]): 2 µg/mL (≈ 1.83 µM)
- MIC90 (Clavispora lusitaniae [5]): 2 µg/mL (≈ 1.83 µM)

SMILES: OC(Cn1cncn1)(Cn1cncn1)c1ccc(F)cc1F [FLUCONAZOLE]
- MIC50 (Candida tropicalis [1]): 1 µg/mL (≈ 3.27 µM)
- MIC90 (Candida tropicalis [1]): 2 µg/mL (≈ 6.53 µM)
- MIC (Candida albicans [2]): 0.12 µg/mL (≈ 0.392 µM)
- MIC50 (Candida albicans [2]): 0.12 µg/mL (≈ 0.392 µM)
- MIC90 (Candida albicans [2]): 0.25 µg/mL (≈ 0.816 µM)
- MIC50 (Nakaseomyces glabratus [3]): 16 µg/mL (≈ 52.2 µM)
- MIC90 (Nakaseomyces glabratus [3]): 32 µg/mL (≈ 104 µM)
- MIC50 (Candida parapsilosis [13]): 1 µg/mL (≈ 3.27 µM)
- MIC90 (Candida parapsilosis [13]): 2 µg/mL (≈ 6.53 µM)
- MIC50 (Pichia kudriavzevii [4]): 32 µg/mL (≈ 104 µM)
- MIC90 (Pichia kudriavzevii [4]): 64 µg/mL (≈ 209 µM)
- MIC50 (Clavispora lusitaniae [5]): 0.25 µg/mL (≈ 0.816 µM)
- MIC90 (Clavispora lusitaniae [5]): 0.5 µg/mL (≈ 1.63 µM)
- Activity (Candida albicans [6]): 100%
- Activity (Nakaseomyces glabratus [7]): 22%
- Activity (Candida tropicalis [8]): 100%
- Activity (Candida parapsilosis [9]): 98%
- Activity [10]: 88%
- Activity (Pichia kudriavzevii [11]): 0%
- Activity (Clavispora lusitaniae [12]): 100%
- Activity (Candida albicans [15]): 0%
- Activity (Nakaseomyces glabratus [16]): 6%
- Activity (Candida tropicalis [17]): 0%
- Activity (Candida parapsilosis [18]): 0%
- Activity [19]: 3%
- Activity (Pichia kudriavzevii [20]): 38%
- Activity (Clavispora lusitaniae [21]): 0%
- Activity (Candida albicans [22]): 0%
- Activity (Nakaseomyces glabratus [23]): 73%
- Activity (Candida tropicalis [24]): 0%
- Activity (Candida parapsilosis [25]): 2%
- Activity [26]: 9%
- Activity (Pichia kudriavzevii [27]): 63%
- Activity (Clavispora lusitaniae [28]): 0%

Reference: ChEMBL document CHEMBL1275451, “In vitro susceptibilities of invasive isolates of Candida species: rapid increase in rates of fluconazole susceptible-dose dependent Candida glabrata isolates” (2008)
